Laboratory results taken from ChEMBL document CHEMBL3593206, “SAR Studies of Exosite-Binding Substrate-Selective Inhibitors of A Disintegrin And Metalloprotease 17 (ADAM17) and Application as Selective in Vitro Probes” (J Med Chem, 2015).
Active and inactive are the calls of the source. No cut-off for these calls is given here.

How the values were obtained:
[1] = target: T1, Disintegrin and metalloproteinase domain-containing protein 10 (Homo sapiens) (UniProt O14672); conditions: A549, 10 uM
T1 sequence (whole entry): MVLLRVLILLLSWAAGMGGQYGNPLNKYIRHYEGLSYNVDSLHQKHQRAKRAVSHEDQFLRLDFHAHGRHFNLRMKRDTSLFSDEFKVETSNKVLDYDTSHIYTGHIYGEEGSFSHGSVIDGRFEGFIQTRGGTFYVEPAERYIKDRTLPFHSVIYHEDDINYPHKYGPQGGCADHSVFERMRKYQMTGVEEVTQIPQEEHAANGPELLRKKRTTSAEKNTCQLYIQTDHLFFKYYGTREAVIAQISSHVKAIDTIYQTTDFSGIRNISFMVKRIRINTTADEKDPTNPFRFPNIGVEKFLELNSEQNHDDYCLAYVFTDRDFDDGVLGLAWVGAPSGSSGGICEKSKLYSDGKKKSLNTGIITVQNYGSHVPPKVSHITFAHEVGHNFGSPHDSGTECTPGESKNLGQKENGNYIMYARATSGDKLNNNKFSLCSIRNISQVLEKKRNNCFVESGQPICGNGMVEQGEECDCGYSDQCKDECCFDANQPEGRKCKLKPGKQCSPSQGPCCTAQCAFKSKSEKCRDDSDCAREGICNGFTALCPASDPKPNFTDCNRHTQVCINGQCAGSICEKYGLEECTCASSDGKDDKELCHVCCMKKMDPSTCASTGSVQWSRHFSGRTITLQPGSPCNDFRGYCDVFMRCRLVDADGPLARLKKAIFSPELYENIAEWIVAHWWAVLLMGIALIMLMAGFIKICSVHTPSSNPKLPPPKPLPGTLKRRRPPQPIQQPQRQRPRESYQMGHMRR

[2] = target: T1, Disintegrin and metalloproteinase domain-containing protein 10 (Homo sapiens); assay: Inhibition of ADAM10 (unknown origin) at 100 uM preincubated for 30 mins followed by substrate addition measured every 30 mins for 2 hrs by fluorescence assay relative to control
Outline: (§1)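 Enzyme at 30 nM (3× solution) in 10 mM Hepes, 0.001% Brij-35, pH 7.5. Inhibitor series of 10 points, 1:3, from 300 μM, preincubated 30 min at RT. Glycosylated substrate added from a 30 μM 3× solution. Fluorescence (ex 360/em 460 nm) read every 30 min for 2 h. Inhibition taken from hydrolysis rates against substrate-only and substrate-plus-enzyme wells.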

[3] = target: T2, Disintegrin and metalloproteinase domain-containing protein 10 (Homo sapiens, UniProt O14672); assay: Inhibition of ADAM10 (unknown origin) preincubated for 30 mins followed by substrate addition measured every 30 mins for 2 hrs by fluorescence assay
T2 sequence (O14672 whole entry): T1 sequence (whole entry)
Outline: as §1

[4] = target: T3, Disintegrin and metalloproteinase domain-containing protein 17 (Homo sapiens, UniProt P78536); assay: Inhibition of ADAM17 (unknown origin) preincubated for 30 mins followed by substrate addition measured every 30 mins for 2 hrs by fluorescence assay
Outline: as §1

[5] = target: T4, 72 kDa type IV collagenase (Homo sapiens, UniProt P08253); assay: Inhibition of MMP2 (unknown origin) using Mca-KLPGL-Dnp-AR as substrate preincubated for 30 mins followed by substrate addition measured after 1 hr by fluorescence assay
Outline: (§2)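 Inhibitor as 10-point 1:3 dilutions from 300 μM, 30 min at RT. Substrate added from a 30 μM 3× solution. Single fluorescence read (ex 324/em 393 nm) after 1 h at RT.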
Target sequence in this assay (P08253 whole entry): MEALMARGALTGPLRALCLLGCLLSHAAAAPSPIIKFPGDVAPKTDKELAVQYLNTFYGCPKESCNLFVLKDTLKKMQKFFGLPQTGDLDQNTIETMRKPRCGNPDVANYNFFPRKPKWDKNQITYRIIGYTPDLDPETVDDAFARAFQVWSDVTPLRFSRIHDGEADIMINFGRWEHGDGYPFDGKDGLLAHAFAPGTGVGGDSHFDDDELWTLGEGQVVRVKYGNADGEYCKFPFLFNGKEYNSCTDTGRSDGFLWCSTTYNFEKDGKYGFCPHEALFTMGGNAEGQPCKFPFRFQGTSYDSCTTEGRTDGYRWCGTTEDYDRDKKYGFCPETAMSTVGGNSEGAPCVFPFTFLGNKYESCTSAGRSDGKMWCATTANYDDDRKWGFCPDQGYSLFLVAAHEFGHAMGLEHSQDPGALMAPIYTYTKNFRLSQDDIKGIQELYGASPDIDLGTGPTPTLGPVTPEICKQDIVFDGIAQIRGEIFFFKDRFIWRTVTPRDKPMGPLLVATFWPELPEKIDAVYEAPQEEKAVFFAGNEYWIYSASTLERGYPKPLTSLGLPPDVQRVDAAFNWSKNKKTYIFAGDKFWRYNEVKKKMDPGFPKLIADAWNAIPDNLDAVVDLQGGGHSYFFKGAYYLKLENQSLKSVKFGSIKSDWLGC

[6] = target: T5, Neutrophil collagenase (Homo sapiens, UniProt P22894); assay: Inhibition of MMP8 (unknown origin) using Mca-KLPGL-Dnp-AR as substrate preincubated for 30 mins followed by substrate addition measured after 1 hr by fluorescence assay
Outline: as §2
Target sequence in this assay (P22894 whole entry): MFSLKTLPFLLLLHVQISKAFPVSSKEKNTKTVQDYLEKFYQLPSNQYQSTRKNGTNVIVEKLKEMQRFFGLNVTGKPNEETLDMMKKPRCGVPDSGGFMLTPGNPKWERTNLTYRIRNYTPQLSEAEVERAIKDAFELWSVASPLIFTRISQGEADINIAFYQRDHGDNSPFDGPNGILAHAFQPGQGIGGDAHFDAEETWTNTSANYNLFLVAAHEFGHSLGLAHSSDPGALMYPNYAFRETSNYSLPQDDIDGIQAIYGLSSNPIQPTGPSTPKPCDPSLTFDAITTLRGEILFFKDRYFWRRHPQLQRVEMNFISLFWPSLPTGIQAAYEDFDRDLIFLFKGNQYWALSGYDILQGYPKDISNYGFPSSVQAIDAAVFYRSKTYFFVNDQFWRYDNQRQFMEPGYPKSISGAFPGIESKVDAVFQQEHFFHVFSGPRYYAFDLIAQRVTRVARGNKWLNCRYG

[7] = target: T6, Matrix metalloproteinase-9 (Homo sapiens, UniProt P14780); assay: Inhibition of MMP9 (unknown origin) using Mca-KLPGL-Dnp-AR as substrate preincubated for 30 mins followed by substrate addition measured after 1 hr by fluorescence assay
Outline: as §2

[8] = target: Matrix metalloproteinase-14 (Homo sapiens, UniProt P50281); assay: Inhibition of MMP14 (unknown origin) using Mca-KLPGL-Dnp-AR as substrate preincubated for 30 mins followed by substrate addition measured after 1 hr by fluorescence assay
Outline: as §2

[9] = target: T4, 72 kDa type IV collagenase; assay: Inhibition of MMP2 (unknown origin) using Mca-KLPGL-Dnp-AR as substrate at 100 uM preincubated for 30 mins followed by substrate addition measured after 1 hr by fluorescence assay relative to control
Outline: as §2
Target sequence in this assay (P08253 110-660 limits assumed): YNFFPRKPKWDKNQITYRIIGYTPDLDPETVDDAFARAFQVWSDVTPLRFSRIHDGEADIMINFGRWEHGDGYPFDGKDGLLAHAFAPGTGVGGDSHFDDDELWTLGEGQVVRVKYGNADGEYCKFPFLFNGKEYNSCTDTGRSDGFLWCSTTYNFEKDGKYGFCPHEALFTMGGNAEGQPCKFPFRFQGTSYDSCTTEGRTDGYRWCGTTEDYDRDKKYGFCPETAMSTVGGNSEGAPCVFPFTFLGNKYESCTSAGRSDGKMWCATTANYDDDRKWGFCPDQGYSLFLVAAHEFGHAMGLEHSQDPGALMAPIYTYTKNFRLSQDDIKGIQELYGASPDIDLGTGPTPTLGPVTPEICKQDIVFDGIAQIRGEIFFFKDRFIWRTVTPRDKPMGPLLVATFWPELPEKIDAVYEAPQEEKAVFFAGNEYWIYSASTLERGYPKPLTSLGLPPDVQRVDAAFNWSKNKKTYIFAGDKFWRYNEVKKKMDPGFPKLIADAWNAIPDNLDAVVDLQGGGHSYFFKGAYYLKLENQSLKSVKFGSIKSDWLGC

[10] = target: T5, Neutrophil collagenase; assay: Inhibition of MMP8 (unknown origin) using Mca-KLPGL-Dnp-AR as substrate at 100 uM preincubated for 30 mins followed by substrate addition measured after 1 hr by fluorescence assay relative to control
Outline: as §2
Target sequence in this assay (P22894 101-467 limits assumed): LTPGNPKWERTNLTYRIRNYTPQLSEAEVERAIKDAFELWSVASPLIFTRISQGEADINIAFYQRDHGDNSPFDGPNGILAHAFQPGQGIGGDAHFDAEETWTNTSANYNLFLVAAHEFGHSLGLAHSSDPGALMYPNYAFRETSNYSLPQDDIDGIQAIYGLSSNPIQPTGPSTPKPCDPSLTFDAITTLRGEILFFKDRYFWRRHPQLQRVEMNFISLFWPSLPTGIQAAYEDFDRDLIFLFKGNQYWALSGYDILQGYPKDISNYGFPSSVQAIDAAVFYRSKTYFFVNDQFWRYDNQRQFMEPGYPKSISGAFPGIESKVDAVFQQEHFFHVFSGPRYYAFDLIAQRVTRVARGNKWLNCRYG

[11] = target: T6, Matrix metalloproteinase-9; assay: Inhibition of MMP9 (unknown origin) using Mca-KLPGL-Dnp-AR as substrate at 100 uM preincubated for 30 mins followed by substrate addition measured after 1 hr by fluorescence assay relative to control
Outline: as §2

[12] = target: T3, Disintegrin and metalloproteinase domain-containing protein 17; assay: Inhibition of ADAM17 (unknown origin) at 100 uM preincubated for 30 mins followed by substrate addition measured every 30 mins for 2 hrs by fluorescence assay relative to control
Outline: as §1

[13] = Cytotoxicity against CHOK1 cells assessed as inhibition of cell viability up to 33 uM after 72 hrs by CellTiter-Glo assay; assay type: cell-based, Cricetulus griseus; conditions: chinese hamster, cho-k1, 72 h
[14] = test system: A549; assay: Cytotoxicity against human A549 cells assessed as inhibition of cell viability up to 33 uM after 72 hrs by CellTiter-Glo assay; assay type: cell-based; conditions: a549, 72 h
[15] = target: T3, Disintegrin and metalloproteinase domain-containing protein 17; assay: Inhibition of ADAM17 in human THP1 cells assessed as inhibition of LPS-stimulated TNFalpha cleavage at 25 uM after 1 hr by AlphaScreen assay relative to control; assay type: cell-based; conditions: THP-1
Outline: (§3)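 THP-1 cells grown in RPMI 1640 with 10% FBS and 0.05 mM 2-mercaptoethanol; 3000 cells per well. Compound given in 3% DMSO for 1 h, then LPS added (1 μg/mL final) and cells incubated overnight at 37 °C. TNFα detected by AlphaScreen using anti-TNFα acceptor beads and streptavidin donor beads, each step 1 h in the dark at RT.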

[16] = target: T3, Disintegrin and metalloproteinase domain-containing protein 17; assay: Inhibition of ADAM17 in human THP1 cells assessed as inhibition of LPS-stimulated TNFalpha cleavage after 1 hr by AlphaScreen assay; assay type: cell-based, THP-1
Outline: as §3

[17] = target: T3, Disintegrin and metalloproteinase domain-containing protein 17; assay: Inhibition of ADAM17 in human HT1080 cells assessed as inhibition of PMA-stimulated PTK7 L622D mutant shedding at 25 to 100 uM after 16 hrs by Western blot analysis; assay type: cell-based; conditions: HT-1080
Outline: (§4)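 PTK7 shedding tested at 25, 50 and 100 μM in PMA-stimulated cells. HT1080 fibrosarcoma cells carried the L622D PTK7 mutant uncleavable by MT1-MMP; SW480 colorectal cells expressed wild-type PTK7 endogenously. Soluble PTK7 was detected.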

[18] = target: T3, Disintegrin and metalloproteinase domain-containing protein 17; assay: Inhibition of ADAM17 in human SW480 cells assessed as inhibition of PMA-stimulated wild type PTK7 shedding at 25 to 100 uM after 16 hrs by Western blot analysis; assay type: cell-based
Outline: as §4

[19] = target: T3, Disintegrin and metalloproteinase domain-containing protein 17; assay: Inhibition of ADAM17 in human A549 cells assessed as inhibition of PMA-stimulated heregulin shedding at 40 uM incubated for 1 hr followed by PMA stimulation measured after 1 hr; assay type: cell-based
Outline: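 Heregulin shedding in A549 cells, with all compounds tested at 40 μM.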

[20] = target: T3, Disintegrin and metalloproteinase domain-containing protein 17; assay: Inhibition of ADAM17 in human A549 cells assessed as effect on PMA-stimulated TGFalpha shedding up to 100 uM preincubated for 1 hr followed by PMA stimulation measured after 1 hr by ELISA; assay type: cell-based
Outline: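 TGFα shedding from PMA-treated A549 cells tested up to 100 μM. Marimastat at 10 μM served as control, with a non-PMA-treated control included; soluble TGFα measured in the supernatant.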

[21] = target: T3, Disintegrin and metalloproteinase domain-containing protein 17; assay: Inhibition of ADAM17 in human EAhy926 cells assessed as inhibition of neprilysin shedding at 15 uM relative to control; assay type: cell-based

T3 sequence (P78536 whole entry, the tested form may be a part): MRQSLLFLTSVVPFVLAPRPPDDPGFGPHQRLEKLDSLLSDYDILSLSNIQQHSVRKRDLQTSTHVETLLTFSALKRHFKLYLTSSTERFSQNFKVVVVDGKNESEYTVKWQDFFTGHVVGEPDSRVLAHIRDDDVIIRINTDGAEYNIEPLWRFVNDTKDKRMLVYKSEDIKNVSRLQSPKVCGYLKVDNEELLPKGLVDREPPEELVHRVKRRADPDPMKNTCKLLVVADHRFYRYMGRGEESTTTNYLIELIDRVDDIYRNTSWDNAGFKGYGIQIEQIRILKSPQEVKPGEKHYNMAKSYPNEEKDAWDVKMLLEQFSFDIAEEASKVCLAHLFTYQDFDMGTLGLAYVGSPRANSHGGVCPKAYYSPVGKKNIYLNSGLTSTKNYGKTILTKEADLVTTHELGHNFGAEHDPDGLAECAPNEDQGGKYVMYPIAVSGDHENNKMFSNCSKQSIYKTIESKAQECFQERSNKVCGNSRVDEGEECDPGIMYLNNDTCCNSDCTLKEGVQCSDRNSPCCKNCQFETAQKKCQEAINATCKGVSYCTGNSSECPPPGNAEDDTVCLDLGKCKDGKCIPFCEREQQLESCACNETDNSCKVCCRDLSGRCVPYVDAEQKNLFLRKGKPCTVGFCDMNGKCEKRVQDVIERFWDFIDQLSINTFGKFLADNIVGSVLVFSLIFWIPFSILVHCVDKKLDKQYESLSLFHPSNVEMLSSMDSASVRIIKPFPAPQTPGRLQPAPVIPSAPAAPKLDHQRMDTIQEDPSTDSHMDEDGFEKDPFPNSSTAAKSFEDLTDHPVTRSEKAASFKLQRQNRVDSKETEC
T6 sequence (P14780 whole entry): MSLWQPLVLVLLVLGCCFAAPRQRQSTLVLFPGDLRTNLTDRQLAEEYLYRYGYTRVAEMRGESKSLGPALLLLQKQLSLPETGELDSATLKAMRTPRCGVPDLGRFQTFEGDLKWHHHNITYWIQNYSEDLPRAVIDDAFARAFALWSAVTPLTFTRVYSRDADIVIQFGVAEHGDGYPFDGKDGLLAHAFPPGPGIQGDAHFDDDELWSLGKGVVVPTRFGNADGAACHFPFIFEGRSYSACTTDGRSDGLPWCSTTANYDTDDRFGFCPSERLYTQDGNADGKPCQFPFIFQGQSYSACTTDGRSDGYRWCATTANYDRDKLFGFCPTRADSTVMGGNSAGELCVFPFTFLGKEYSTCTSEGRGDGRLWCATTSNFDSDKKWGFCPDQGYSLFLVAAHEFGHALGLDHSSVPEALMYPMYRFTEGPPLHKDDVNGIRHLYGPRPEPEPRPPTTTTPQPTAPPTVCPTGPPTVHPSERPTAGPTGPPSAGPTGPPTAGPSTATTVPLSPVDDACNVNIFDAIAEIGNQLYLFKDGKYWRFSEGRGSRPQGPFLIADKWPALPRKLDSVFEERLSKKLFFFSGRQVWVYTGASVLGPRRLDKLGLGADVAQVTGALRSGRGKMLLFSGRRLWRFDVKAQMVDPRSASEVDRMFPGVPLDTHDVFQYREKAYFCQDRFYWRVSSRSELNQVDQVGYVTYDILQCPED

For CNC(=O)[C@@H](NC(=O)[C@H](CC(C)C)[C@H](O)C(=O)NO)C(C)(C)C, the inhibition [1] was “Active”.

Work on CCC[C@H]1CNC(=O)C(=O)N1C[C@@H]1CCCN1C[C@@H](CC1CCCCC1)N1C[C@H](Cc2ccccc2)N(CCc2ccccc2)C(=O)C1=O yielded an inhibition [2] of 0%, an IC50 [3] greater than 100 µM and an IC50 [4] of 4.3 µM. The IC50 [5] was greater than 100 µM, the IC50 [6] was greater than 100 µM and the IC50 [7] was greater than 100 µM. The IC50 [8] was greater than 100 µM, the inhibition [9] was 0% and the inhibition [10] was 0%. For the same molecule, the inhibition [11] was 0%, the inhibition [12] was 100% and the Activity [13] was “Non-toxic”. The Activity [14] was “Non-toxic”, the inhibition [15] was 60% and the IC50 [16] was 28 µM. The inhibition [17] was 0%, the inhibition [18] was 0% and the inhibition [19] was 28%. For the same molecule, the inhibition [20] was 0% and the inhibition [21] was 38%.
